pIC50: −log10 of the molar value.
How the values were obtained:
[1] = Drug recovery in rat liver microsomes at 1 uM measured after 30 mins by LC-MS/MS analysis; type: ADME, microsome; conditions: liver microsomes, read-out: Drug recovery
[2] = Intrinsic clearance in monkey liver microsomes assessed per mg protein at 1 uM preincubated for 5 mins followed by NADPH addition measured after 5 to 30 mins by LC-MS/MS analysis; conditions: for microsomal CLint at 1 µM: liver microsomes, read-out: CLH
[3] = biological target: T1, CYP2C9 (Homo sapiens, UniProt P11712); assay: Time dependent irreversible inhibition of CYP2C9 in human liver microsomes at 10 uM preincubated with compound followed by NADPH addition by LC-MS/MS analysis; type: ADME; conditions: liver microsomes
T1 sequence (P11712 whole entry): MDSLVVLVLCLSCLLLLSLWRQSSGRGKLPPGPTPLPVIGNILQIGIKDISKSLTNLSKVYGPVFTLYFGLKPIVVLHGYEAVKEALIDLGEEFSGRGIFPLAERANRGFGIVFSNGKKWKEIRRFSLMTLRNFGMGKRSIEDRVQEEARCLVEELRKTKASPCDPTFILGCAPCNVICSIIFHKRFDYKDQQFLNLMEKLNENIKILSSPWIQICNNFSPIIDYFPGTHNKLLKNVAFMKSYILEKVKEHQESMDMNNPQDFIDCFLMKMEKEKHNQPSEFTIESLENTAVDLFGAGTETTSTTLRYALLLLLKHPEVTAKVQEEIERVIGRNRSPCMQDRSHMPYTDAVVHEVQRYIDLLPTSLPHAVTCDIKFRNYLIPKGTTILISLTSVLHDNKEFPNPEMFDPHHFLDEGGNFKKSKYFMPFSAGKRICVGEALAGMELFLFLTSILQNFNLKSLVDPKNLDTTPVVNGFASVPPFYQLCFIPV
How it was run: (§1)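 HLM (0.2 mg/ml) with 10 µM compound were preincubated 0, 5, 10 or 20 min at 37°C with 1 mM NADPH or PBS. Substrate cocktail (halved concentrations) plus NADPH was then added for 10 min. Metabolites were measured by LC-MS/MS. Kobs is the slope of relative activity versus preincubation time.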

[4] = tested on: NCI-H1993; assay: Growth inhibition of human NCI-H1993 cells after 72 hrs by CCK-8 assay; type: functional, cell-based; conditions: Homo sapiens, NCI-H1993, 72 h
[5] = biological target: T2, CYP1A2 (Homo sapiens, UniProt P05177); assay: Time dependent irreversible inhibition of CYP1A2 in human liver microsomes at 10 uM preincubated with compound followed by NADPH addition by LC-MS/MS analysis; type: ADME; conditions: liver microsomes; how it was run: as §1
T2 sequence (P05177 whole entry): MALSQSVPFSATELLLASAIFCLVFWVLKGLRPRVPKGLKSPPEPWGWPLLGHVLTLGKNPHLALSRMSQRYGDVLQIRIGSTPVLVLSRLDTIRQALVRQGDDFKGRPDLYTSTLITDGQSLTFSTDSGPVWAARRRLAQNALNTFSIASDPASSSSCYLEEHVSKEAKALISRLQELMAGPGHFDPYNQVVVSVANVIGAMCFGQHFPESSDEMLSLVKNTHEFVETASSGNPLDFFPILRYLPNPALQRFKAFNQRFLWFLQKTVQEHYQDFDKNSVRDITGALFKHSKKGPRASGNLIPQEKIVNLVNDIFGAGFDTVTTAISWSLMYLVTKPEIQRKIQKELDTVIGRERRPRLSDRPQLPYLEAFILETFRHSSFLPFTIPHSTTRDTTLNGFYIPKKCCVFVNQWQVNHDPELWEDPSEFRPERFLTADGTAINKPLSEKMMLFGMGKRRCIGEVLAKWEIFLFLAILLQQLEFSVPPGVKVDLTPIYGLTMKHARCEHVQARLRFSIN

[6] = tested on: SNU-5; assay: Growth inhibition of human SNU5 cells after 72 hrs by CCK-8 assay; type: functional, cell-based; conditions: Homo sapiens, SNU-5, 72 h
[7] = biological target: T3, CYP2D6 (Homo sapiens, UniProt P10635); assay: Time dependent irreversible inhibition of CYP2D6 in human liver microsomes at 10 uM preincubated with compound followed by NADPH addition by LC-MS/MS analysis; type: ADME; conditions: liver microsomes; how it was run: as §1
T3 sequence (P10635 whole entry): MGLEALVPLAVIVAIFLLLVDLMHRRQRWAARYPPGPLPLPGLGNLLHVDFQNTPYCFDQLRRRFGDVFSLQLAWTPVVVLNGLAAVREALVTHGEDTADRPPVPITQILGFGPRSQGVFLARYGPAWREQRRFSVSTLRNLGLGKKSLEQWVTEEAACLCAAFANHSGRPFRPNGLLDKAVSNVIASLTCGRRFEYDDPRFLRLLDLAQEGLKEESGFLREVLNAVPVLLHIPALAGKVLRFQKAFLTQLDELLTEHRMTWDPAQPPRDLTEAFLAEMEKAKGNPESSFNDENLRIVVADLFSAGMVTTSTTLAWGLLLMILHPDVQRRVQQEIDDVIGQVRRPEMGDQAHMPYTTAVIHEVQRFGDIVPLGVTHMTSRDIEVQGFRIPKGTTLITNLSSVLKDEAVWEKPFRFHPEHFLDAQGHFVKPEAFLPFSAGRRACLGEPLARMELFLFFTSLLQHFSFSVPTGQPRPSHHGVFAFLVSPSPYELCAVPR

[8] = biological target: T4, CYP2C19 (Homo sapiens, UniProt P33261); assay: Time dependent irreversible inhibition of CYP2C19 in human liver microsomes at 10 uM preincubated with compound followed by NADPH addition by LC-MS/MS analysis; type: ADME; how it was run: as §1
T4 sequence (P33261 whole entry): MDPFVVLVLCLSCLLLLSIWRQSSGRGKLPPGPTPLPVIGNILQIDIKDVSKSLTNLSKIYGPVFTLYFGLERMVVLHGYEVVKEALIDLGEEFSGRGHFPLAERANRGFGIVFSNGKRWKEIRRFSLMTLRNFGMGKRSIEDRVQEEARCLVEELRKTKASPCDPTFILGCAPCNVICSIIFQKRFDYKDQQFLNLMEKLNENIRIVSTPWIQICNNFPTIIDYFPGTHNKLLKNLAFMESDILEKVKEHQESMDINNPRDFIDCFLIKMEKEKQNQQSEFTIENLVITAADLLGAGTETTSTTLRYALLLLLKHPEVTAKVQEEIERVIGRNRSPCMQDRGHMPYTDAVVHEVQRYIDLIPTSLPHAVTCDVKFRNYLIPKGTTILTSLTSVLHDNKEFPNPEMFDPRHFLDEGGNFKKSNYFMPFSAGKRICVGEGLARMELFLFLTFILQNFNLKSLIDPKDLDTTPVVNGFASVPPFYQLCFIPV

[9] = Drug recovery in monkey liver microsomes at 1 uM measured after 30 mins by LC-MS/MS analysis
[10] = Drug recovery in human liver microsomes at 1 uM measured after 30 mins by LC-MS/MS analysis; type: ADME, microsome; conditions: liver microsomes, read-out: Drug recovery
How it was run: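 Liver microsomes (0.5 mg/ml) were incubated with 1 µM compound at 37°C in 100 mM phosphate buffer pH 7.4 without NADPH for 30 min. Reactions were quenched with acetonitrile/tinidazole internal standard and analysed by LC-MS/MS. Recovery (%) was taken from the compound/internal standard peak area ratio.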

[11] = Intrinsic clearance in human liver microsomes assessed per mg protein at 1 uM preincubated for 5 mins followed by NADPH addition measured after 5 to 30 mins by LC-MS/MS analysis; type: ADME, microsome; conditions: read-out: CLH
How it was run: (§2)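 Microsomes (0.5 mg/ml) with 1 µM compound were preincubated 5 min at 37°C in 100 mM phosphate buffer pH 7.4, then started with 1 mM NADPH. Samples were taken at 0, 5, 10 and 30 min, quenched with acetonitrile/tinidazole and run by LC-MS/MS. CLint = k / microsomal protein concentration. Midazolam was the positive control.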

[12] = biological target: T5, Cytochrome P450 3A4 (Homo sapiens, UniProt P08684); assay: (§3) Reversible inhibition of CYP3A4 in human liver microsomes at 10 uM after 20 mins in presence of NADPH by LC-MS/MS analysis; type: ADME; conditions: microsomes, 20 min, 10 µM
T5 sequence (P08684 whole entry): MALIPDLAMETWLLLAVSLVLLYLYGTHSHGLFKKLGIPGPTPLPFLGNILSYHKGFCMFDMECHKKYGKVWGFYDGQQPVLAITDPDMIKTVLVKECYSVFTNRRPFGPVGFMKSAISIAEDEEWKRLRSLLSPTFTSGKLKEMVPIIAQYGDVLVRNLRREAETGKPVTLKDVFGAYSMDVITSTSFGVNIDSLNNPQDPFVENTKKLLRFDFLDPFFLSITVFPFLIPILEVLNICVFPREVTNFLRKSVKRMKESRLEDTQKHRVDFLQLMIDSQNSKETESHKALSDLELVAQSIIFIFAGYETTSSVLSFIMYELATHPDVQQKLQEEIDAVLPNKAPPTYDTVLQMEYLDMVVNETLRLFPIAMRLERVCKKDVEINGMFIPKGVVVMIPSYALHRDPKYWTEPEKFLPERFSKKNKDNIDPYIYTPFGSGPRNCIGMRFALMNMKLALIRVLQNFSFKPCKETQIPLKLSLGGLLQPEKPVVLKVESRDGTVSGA

[13] = Intrinsic clearance in rat liver microsomes assessed per mg protein at 1 uM preincubated for 5 mins followed by NADPH addition measured after 5 to 30 mins by LC-MS/MS analysis; type: ADME, microsome; conditions: read-out: CLH; how it was run: as §2
[14] = biological target: T6, CYP3A4 (Homo sapiens, UniProt P08684); assay: (§4) Time dependent irreversible inhibition of CYP3A4 in human liver microsomes at 10 uM preincubated with compound followed by NADPH addition by LC-MS/MS analysis; type: ADME; conditions: liver microsomes; how it was run: as §1
T6 sequence (P08684 whole entry): as above

[15] = biological target: Cytochrome P450 2C19 (Homo sapiens, UniProt P33261); assay: (§5) Reversible inhibition of CYP2C19 in human liver microsomes at 10 uM after 20 mins in presence of NADPH by LC-MS/MS analysis; type: ADME; conditions: microsomes, 20 min, 10 µM
Sequence of Cytochrome P450 2C19 (P33261 whole entry): as the sequence (P33261 whole entry) above

[16] = biological target: Cytochrome P450 2C9 (Homo sapiens, UniProt P11712); assay: (§6) Reversible inhibition of CYP2C9 in human liver microsomes at 10 uM after 20 mins by in presence of NADPH LC-MS/MS analysis; type: ADME; conditions: microsomes, 20 min, 10 µM
Sequence of Cytochrome P450 2C9 (P11712 whole entry): as the sequence (P11712 whole entry) above

[17] = biological target: Hepatocyte growth factor receptor (Homo sapiens, UniProt P08581); assay: Inhibition of c-MET (unknown origin) using TK substrate-biotin peptide as substrate preincubated for 5 to 10 mins followed by ATP addition measured after 30 mins by HTRF assay
Sequence of Hepatocyte growth factor receptor (P08581 whole entry): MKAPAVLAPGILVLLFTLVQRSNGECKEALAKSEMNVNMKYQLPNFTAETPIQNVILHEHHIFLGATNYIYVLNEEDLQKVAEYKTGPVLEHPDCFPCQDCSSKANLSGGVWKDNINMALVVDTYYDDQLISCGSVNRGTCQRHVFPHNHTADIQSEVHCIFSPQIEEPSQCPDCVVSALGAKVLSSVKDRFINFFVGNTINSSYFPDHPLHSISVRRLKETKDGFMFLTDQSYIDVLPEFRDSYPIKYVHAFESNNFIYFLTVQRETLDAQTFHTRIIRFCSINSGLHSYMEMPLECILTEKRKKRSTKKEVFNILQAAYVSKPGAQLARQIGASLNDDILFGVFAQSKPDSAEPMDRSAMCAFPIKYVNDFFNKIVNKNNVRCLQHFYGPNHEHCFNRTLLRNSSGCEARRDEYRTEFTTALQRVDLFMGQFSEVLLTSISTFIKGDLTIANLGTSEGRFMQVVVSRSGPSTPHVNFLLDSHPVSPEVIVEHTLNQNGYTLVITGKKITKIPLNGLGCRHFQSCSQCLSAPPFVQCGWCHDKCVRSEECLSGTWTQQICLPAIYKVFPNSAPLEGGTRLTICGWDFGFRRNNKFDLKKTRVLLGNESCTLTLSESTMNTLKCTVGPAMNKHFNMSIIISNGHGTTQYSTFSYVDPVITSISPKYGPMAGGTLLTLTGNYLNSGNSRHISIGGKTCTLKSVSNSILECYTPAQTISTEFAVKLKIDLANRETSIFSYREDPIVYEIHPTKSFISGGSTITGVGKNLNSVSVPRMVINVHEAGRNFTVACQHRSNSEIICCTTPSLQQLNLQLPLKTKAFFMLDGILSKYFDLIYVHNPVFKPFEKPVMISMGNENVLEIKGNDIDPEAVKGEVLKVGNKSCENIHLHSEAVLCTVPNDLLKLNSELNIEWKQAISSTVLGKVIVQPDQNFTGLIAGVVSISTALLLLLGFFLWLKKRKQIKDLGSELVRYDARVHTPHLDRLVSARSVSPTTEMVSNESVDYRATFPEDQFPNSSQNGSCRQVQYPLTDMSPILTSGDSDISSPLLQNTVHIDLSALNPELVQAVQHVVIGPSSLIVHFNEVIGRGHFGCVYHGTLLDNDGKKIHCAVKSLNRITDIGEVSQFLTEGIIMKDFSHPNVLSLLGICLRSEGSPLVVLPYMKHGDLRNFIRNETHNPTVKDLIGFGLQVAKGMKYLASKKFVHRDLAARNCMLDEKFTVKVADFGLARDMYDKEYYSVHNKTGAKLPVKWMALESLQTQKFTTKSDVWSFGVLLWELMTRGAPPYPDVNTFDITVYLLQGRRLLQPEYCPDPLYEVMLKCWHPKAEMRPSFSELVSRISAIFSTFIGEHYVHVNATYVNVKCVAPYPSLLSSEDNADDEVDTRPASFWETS

[18] = biological target: T3, CYP2D6; assay: Reversible inhibition of CYP2D6 in human liver microsomes at 10 uM after 20 mins in presence of NADPH by LC-MS/MS analysis; type: ADME; conditions: liver microsomes
[19] = biological target: T4, CYP2C19; assay: as §5; type: ADME; conditions: liver microsomes
[20] = biological target: T1, CYP2C9; assay: as §6; type: ADME; conditions: liver microsomes
[21] = biological target: T2, CYP1A2; assay: Reversible inhibition of CYP1A2 in human liver microsomes at 10 uM after 20 mins in presence of NADPH by LC-MS/MS analysis; type: ADME
[22] = biological target: T6, CYP3A4; assay: as §3; type: ADME; conditions: liver microsomes
[23] = biological target: T5, Cytochrome P450 3A4; assay: as §4; type: ADME; conditions: microsomes, 10 µM; how it was run: as §1

Structure (SMILES)	remaining at 0.5 h, 1 µM [1]	microsomal CLint at 1 µM [2]	inhibition at 10 µM [3]	pIC50 [4]	inhibition at 10 µM [5]	pIC50 [6]	inhibition at 10 µM [7]	inhibition at 10 µM [8]	remaining at 0.5 h, 1 µM [9]	remaining at 0.5 h, 1 µM [10]	microsomal CLint at 1 µM [11]	microsomal CLint at 1 µM [13]	inhibition at 10 µM [14]	also measured
CC(c1ccc2ncc(-c3cnn(C)c3)cc2c1)n1nnc2ncc(-c3ccncc3)nc21 (stereo unspecified)	94%	78 µL/min/mg	< 50%	9.05	< 50%	8.92	< 50%	< 50%	90%	104%	22 µL/min/mg	61 µL/min/mg	< 50%	inhibition (INH) [12]: Active
CC(c1ccc2ncc(-c3cnn(C)c3)cc2c1)n1nnc2ncc(-c3cnn(CCO)c3)nc21 (stereo unspecified)	104%	16 µL/min/mg	< 50%	9.70	< 50%	8.74	< 50%	< 50%	108%	105%		6 µL/min/mg	< 50%	inhibition (INH) [15]: Active; inhibition (INH) [16]: Active
CC(c1c(F)cc2ncc(-c3ccc(F)cc3)cc2c1F)n1nnc2ncc(-c3ccncc3)nc21 (stereo unspecified)				8.46		8.14								
C[C@@H](c1cc2cccnc2cc1F)n1cnc2ncc(-c3cnn(C)c3)nc21	79%								1%	92%	8 µL/min/mg	49 µL/min/mg		CLH ([2]; microsomes, 1 µM): Nd(Unstable)
CC(c1cc2cc(-c3cnn(C)c3)cnc2cc1F)n1nnc2ncc(-c3ccncc3)nc21 (stereo unspecified)	106%	49 µL/min/mg	< 50%	8.49	< 50%	8.60	< 50%	< 50%	103%	113%	4 µL/min/mg	55 µL/min/mg	< 50%	inhibition (INH) [15]: Active; inhibition (INH) [16]: Active; inhibition (INH) [12]: Active
CC(c1c(F)cc2ncc(-c3cnn(C)c3)cc2c1F)n1nnc2ncc(-c3cnn(CCO)c3)nc21 (stereo unspecified)	97%	43 µL/min/mg	< 50%	9.10	< 50%	8.89	< 50%	< 50%	102%	98%	8 µL/min/mg	20 µL/min/mg	< 50%	inhibition (INH) [15]: Active; inhibition (INH) [16]: Active
CC(c1ccc2ncc(-c3ccc(F)cc3)cc2c1)n1nnc2ncc(-c3ccncc3)nc21 (stereo unspecified)	91%	65 µL/min/mg		8.06		8.15			97%	105%	14 µL/min/mg	56 µL/min/mg		
CNC(=O)c1ccc(-c2cnc3nnn(C(C)c4c(F)cc5ncc(-c6cnn(C)c6)cc5c4F)c3n2)cc1F (stereo unspecified)	95%	187 µL/min/mg	< 50%		< 50%	9.05	< 50%	< 50%	95%	92%	5 µL/min/mg	48 µL/min/mg	< 50%	inhibition (INH) [15]: Active; inhibition (INH) [16]: Active
CC(c1cc2cc(-c3ccc(F)cc3)cnc2cc1F)n1nnc2ncc(-c3ccncc3)nc21 (stereo unspecified)				8.44		8.17								
CC(c1ccc2nc(-c3cnn(C)c3)ccc2c1)n1nnc2ncc(-c3ccc(N)cc3)nc21 (stereo unspecified)														pIC50 [17]: < 7.00
CC(c1ccc2nc(-c3cnn(C)c3)ccc2c1)n1nnc2ncc(-c3cnn(C)c3)nc21 (stereo unspecified)														pIC50 [17]: < 7.00
CNC(=O)c1ccc(-c2cnc3nnn(C(C)c4ccc5ncc(-c6cnn(C)c6)cc5c4)c3n2)cc1F (stereo unspecified)	114%	16 µL/min/mg	< 50%	9.30	< 50%	9.22	< 50%	< 50%	97%	115%	1 µL/min/mg	5 µL/min/mg	< 50%	inhibition (INH) [12]: Active
CNC(=O)c1ccc(-c2cnc3nnn(C(C)c4cc5cc(-c6cnn(C)c6)cnc5cc4F)c3n2)cc1F (stereo unspecified)	111%	24 µL/min/mg	< 50%	8.96	< 50%	9.22	< 50%	< 50%	69%	116%	5 µL/min/mg	12 µL/min/mg	< 50%	inhibition at 20 min, 10 µM [18]: < 50%; inhibition at 20 min, 10 µM [19]: < 50%; inhibition at 20 min, 10 µM [20]: < 50%; inhibition at 20 min, 10 µM [21]: < 50%; inhibition at 20 min, 10 µM [22]: < 50%
CC(c1ccc2ncc(-c3ccc(F)cc3)cc2c1)n1nnc2ncc(-c3cnn(C)c3)nc21 (stereo unspecified)	97%	112 µL/min/mg		8.92		8.66			109%	105%	16 µL/min/mg	28 µL/min/mg		
CC(c1cc2cc(-c3ccc(F)cc3)cnc2cc1F)n1nnc2ncc(-c3cnn(C)c3)nc21 (stereo unspecified)				8.39		8.70								
CC(c1c(F)cc2ncc(-c3cnn(C)c3)cc2c1F)n1nnc2ncc(-c3cnn(C)c3)nc21 (stereo unspecified)	94%	86 µL/min/mg		9.10		8.89			75%	91%	17 µL/min/mg	22 µL/min/mg		inhibition (INH) [15]: Active; inhibition (INH) [16]: Active; TDI [23]: Active
CNC(=O)c1ccc(-c2cnc3nnn(C(C)c4ccc5ncc(-c6ccc(F)cc6)cc5c4)c3n2)cc1F (stereo unspecified)	97%	119 µL/min/mg		8.38		8.43			93%	104%	15 µL/min/mg	57 µL/min/mg		
CC(c1c(F)cc2ncc(-c3ccc(F)cc3)cc2c1F)n1nnc2ncc(-c3cnn(C)c3)nc21 (stereo unspecified)				8.59		8.66								
